“Also recorded” adds a separate entry of the source. Each block holds one compound with its values, some of them ahead of it.
Key:
rat OR-I7 [1] = biological target: T1, rat OR-I7 (Rattus norvegicus, UniProt P23270); assay type: cell-based; conditions: for potency compared with n-alkanals (in words): activation dose-response curves; for activation of OR-I7 (in words): dose-response by calcium imaging; for maximal efficacy relative to 10 μM 1: mean ± SEM; for OR-I7 response at 30 μM (in words): calcium imaging trace of a GFP+ OSN
T1 sequence (P23270 1-327): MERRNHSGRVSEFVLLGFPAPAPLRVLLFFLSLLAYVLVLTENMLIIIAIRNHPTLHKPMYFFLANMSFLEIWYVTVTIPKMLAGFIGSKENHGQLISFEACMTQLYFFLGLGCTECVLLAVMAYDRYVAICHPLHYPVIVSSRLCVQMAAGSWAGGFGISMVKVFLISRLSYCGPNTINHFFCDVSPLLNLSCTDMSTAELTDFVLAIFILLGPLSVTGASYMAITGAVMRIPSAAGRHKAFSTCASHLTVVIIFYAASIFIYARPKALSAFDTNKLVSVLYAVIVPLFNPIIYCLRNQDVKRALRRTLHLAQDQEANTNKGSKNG
Summary of the method: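 Dissociated olfactory neurons from male Sprague-Dawley rats (6-7 wk) infected with adenovirus encoding OR-I7 plus separate GFP. GFP+ cells were fura-2AM loaded for 45 min at room temperature and imaged at 380/510 nm every 4 s. The compound came from 0.5M DMSO stock with DMSO-matched dilutions, given as 4 s pulses 3.25 min apart. Each movie was flanked by 10 μM normalizing stimuli and ΔF/F normalized to the trend line. Hill fit used ≥3 cells per point; EC50 ± SD.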

rat OR-I7 [2] = biological target: T1, rat OR-I7; assay: Antagonism of octanal; assay type: cell-based; conditions: against saturating 10 μM C8
Summary of the method: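 GFP+ OR-I7-expressing rat olfactory neurons were imaged with fura-2 at room temperature under continuous Ringer perfusion at pH 7.4. The test compound at various concentrations was co-applied with 10 μM octanal. The response was normalized to a trend line between flanking stimuli. An antagonist had to give under 90% of the octanal-alone response. Ratios are mean ± SEM. Inhibition curves were Hill-fitted, with at least three cells per point and IC50 ± SD.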

rat OSNs = assay: Panel screening of 1190 viable rat OSNs by calcium imaging; assay type: cell-based; conditions: 30 μM, 1190 tested rat OSNs
Summary of the method: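 Whole olfactory epithelium from uninfected rats was dissociated (collagenase, dispase), plated on concanavalin A coverslips and kept at 32 °C. Cells were loaded with fura-2AM and imaged at room temperature. Each test compound was given individually at 30 μM in random order, 5 min apart, with a DMSO vehicle application. 10 μM forskolin came last for normalization and viability. Responding cells were counted among 1190 tested.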

OR-I7 = conditions: vapor phase; ref Araneda et al., 2000; Zhao et al., 1998; cited from earlier work

Structure (SMILES): CCC1CCC(CC=O)CC1 (stereo not shown) [Compound 11]
potency compared with n-alkanals (in words) (rat OR-I7 [1]): more active than C8 | maximal efficacy relative to 10 μM octanal (rat OR-I7 [1]; cis/trans mixture): 1.07 ± 0.05

Structure (SMILES): CCCC=O [Compound C4, reference compound]
activation of OR-I7 (in words) (rat OR-I7 [1]): inactive; also recorded: neither type of activity | antagonism of C8 activation of OR-I7 (in words) (rat OR-I7 [2]): failure of C4 (3.9Å) to antagonize C8 activation; also recorded: neither type of activity

Structure (SMILES): O=CCCCCC1CC1 [Compound 2]
potency compared with n-alkanals (in words) (rat OR-I7 [1]): more potent than C8 | fold more potent than C7 (rat OR-I7 [1]; compound 2 vs C7, identical extended length): 40 fold | activation of OR-I7 (in words) (rat OR-I7 [1]): strongly activated | maximal efficacy relative to 10 μM 1 (rat OR-I7 [1]): 0.99 ± 0.02

Structure (SMILES): O=CCCC1CCCC1 [Compound 4]
OR-I7 response at 30 μM (in words) (rat OR-I7 [1]): unresponsive | activation of OR-I7 (in words) (rat OR-I7 [1]): weakly or not at all; also recorded: marginally active

Structure (SMILES): O=CCCCC1CCC1 [Compound 3]
OR-I7 response at 30 μM (in words) (rat OR-I7 [1]): near saturating level | potency compared with n-alkanals (in words) (rat OR-I7 [1]): more potent than both | activation of OR-I7 (in words) (rat OR-I7 [1]): strongly activated | maximal efficacy relative to 10 μM 1 (rat OR-I7 [1]): 1.06 ± 0.1 | difference in activity between compound 4 and compound 3 (rat OR-I7 [1]; ratio of EC50, compound 3 vs compound 4): 163 fold

Structure (SMILES): O=CC1CCCCCC1 [Compound 6]
percentage of OSNs activated (rat OSNs): 3.6% | activation of OR-I7 (in words) (rat OR-I7 [1]): weakly or not at all; also recorded: inactive | antagonism of C8 activation of OR-I7 (in words) (rat OR-I7 [2]): antagonize C8 activity

Structure (SMILES): O=CCC1CCCCC1 [Compound 5]
percentage of OSNs activated (rat OSNs): 3.4% | activation of OR-I7 (in words) (rat OR-I7 [1]): weakly or not at all; also recorded: inactive; also recorded: no substantial activity

Second part, led by results:

activation of OR-I7 (in words) (rat OR-I7 [1]): inactive
Structure (SMILES): CCCCC=O [Compound C5, reference compound]

maximal efficacy relative to 10 μM 1 (rat OR-I7 [1]): 0.89 ± 0.02
Structure (SMILES): CCCCCCCC=O [Compound C8, octanal, reference compound]
percentage of OSNs activated (rat OSNs): 5.9%

increase in activity in the step from C6 to C7 (rat OR-I7 [1]; C7 vs C6, calcium imaging): 145 fold | maximal efficacy relative to 10 μM 1 (rat OR-I7 [1]): 0.86 ± 0.07
Structure (SMILES): CCCCCCC=O [Compound C7, reference compound]
activation of OR-I7 by EOG (in words) (OR-I7): activation

activation of OR-I7 (in words) (rat OR-I7 [1]): marginally active
Structure (SMILES): CCCCCC=O [Compound C6, reference compound]
activation of OR-I7 by EOG (in words) (OR-I7): no activation
